According to ChEMBL document CHEMBL1148339, “Synthesis, structure-activity relationships, and drug resistance of beta-d-3'-fluoro-2',3'-unsaturated nucleosides as anti-HIV Agents” (J Med Chem, 2004):
pEC50, pIC50: −log10 of the molar value.

Assays:
[1] = system: CCRF-CEM; test: Cytotoxicity against T-lymphoblastoid cell line (CEM); type: functional, cell-based; conditions: Homo sapiens
Outline: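 CEM T-lymphoblastoid cells in log phase, seeded 2.5 × 10³ cells/well with 10-fold serial dilutions of compound, 4 days at 37 °C in humidified 5% CO₂/air.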

[2] = system: Human immunodeficiency virus 1; test: Effective concentration against HIV-1 in human peripheral blood mononuclear cells (PBMC); type: functional, organism-based
Outline: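 PBM cells infected in bulk for 1 h with HIV-1 LAI (100 TCID50/1 × 10⁷ cells, flask, or 200 TCID50/6 × 10⁵ cells/well), then cultured 5 days at 37 °C with 10-fold compound dilutions in IL-2 medium. Supernatant virus pelleted; RT activity measured with poly(rA)·oligo(dT) and [³H]TTP, 2 h 37 °C. EC50/EC90 by median effect method.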

[3] = Cytotoxicity against human peripheral blood mononuclear cells (PBMC); type: functional, cell-based
Outline: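 Uninfected PHA-stimulated human PBM cells from seronegative donors (Ficoll–Hypaque), 5 × 10⁴ cells/well, 10-fold serial compound dilutions, 5 days at 37 °C in 5% CO₂/air. MTT assay read at 570 nm; IC50 by median effect method.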

[4] = system: Vero; test: Cytotoxicity against vero cell line; type: functional, cell-based; conditions: Chlorocebus sabaeus
Outline: (§1)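 Log-phase Vero (African green monkey kidney) cells seeded 5 × 10³ cells/well with 10-fold serial compound dilutions, cultured 3 days at 37 °C, humidified 5% CO₂/air.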

[5] = t1/2 (half life) period was determined; type: ADME
[6] = system: Human immunodeficiency virus 1; test: Effective concentration against M184V HIV-1 virus in human peripheral blood mononuclear cells
[7] = system: Human immunodeficiency virus 1; test: Effective concentration against Wild Type HIV-1 virus in human peripheral blood mononuclear cells
[8] = system: Vero; test: Cytotoxicity against Vero cell line; type: functional, cell-based; conditions: Chlorocebus sabaeus; outline: as §1
[9] = system: adenosine deaminase (ADA); test: Ability to get deaminated by adenosine deaminase (ADA); Expressed as t1/2; type: ADME, Bos taurus; conditions: cattle
Outline: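 Calf intestinal mucosa adenosine deaminase, 0.15 units, in phosphate buffer pH 7.4 at 25 °C; substrate at 20 μM. Deamination followed by UV absorbance at 265 nm, with substrate concentration derived from absorbance change over time to give half-life.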

[10] = t1/2 (half life) period was determined; No decomposition observed up to 7 days; type: ADME; conditions: 168 h

Row | SMILES | pIC50 [1] | pEC50 [2] | pIC50 [3] | pIC50 [4] | further results
1 | Nc1ncnc2c1ncn2[C@@H]1C=C(F)[C@H](CO)O1 | < 4.00 | < 4.00 | < 4.00 | < 4.00 | 
2 | Nc1ccn([C@H]2C=C(F)[C@@H](CO)O2)c(=O)n1 | < 4.00 | 5.64 | < 4.00 | < 4.00 | half-life [5]: 48 h; pEC50 [6]: 4.71; pEC50 [7]: 5.64
3 | Nc1ccn([C@H]2C=C[C@@H](CO)O2)c(=O)n1 |  | 8.30 | 4.19 |  | half-life [5]: 1 h
4 | OC[C@H]1O[C@@H](n2cnc3c(O)ncnc32)C=C1F | 4.11 | 4.89 | < 4.00 | < 4.00 | 
5 | Nc1nc(O)c2ncn([C@H]3C=C(F)[C@@H](CO)O3)c2n1 | < 4.00 | 4.35 | < 4.00 | 4.12 | 
6 | Cc1cn([C@H]2C=C(F)[C@@H](CO)O2)c(=O)[nH]c1=O | < 4.00 | < 4.00 | < 4.00 |  | pIC50 [8]: < 4.00
7 | Nc1ncnc2c1ncn2[C@H]1C=C[C@@H](CO)O1 |  |  |  |  | half-life [9]: 4460 min
8 | O=c1ccn(C2C=C(F)C(CO)O2)c(=O)[nH]1 (stereo not given) | < 4.00 | < 4.00 | < 4.00 | 4.08 | 
9 | Nc1ncnc2c1ncn2[C@@H]1O[C@H](CO)C=C1F |  |  |  |  | half-life [9]: 42 min
10 | Nc1ncnc2c1ncn2[C@H]1C=C(F)[C@@H](CO)O1 | < 4.00 | 5.18 | < 4.00 | < 4.00 | half-life [9]: 56 min
11 | Nc1ccn([C@@H]2O[C@H](CO)C=C2F)c(=O)n1 |  |  |  |  | T1/2 [10]: Infinity
12 | Nc1nc(=O)n([C@H]2C=C(F)[C@@H](CO)O2)cc1F | < 4.00 | 5.03 | < 4.00 | < 4.00 | 
13 | Nc1nc(=O)n([C@@H]2C=C(F)[C@H](CO)O2)cc1F | < 4.00 | 7.74 | < 4.00 | < 4.00 | 
14 | Nc1ccn([C@@H]2C=C(F)[C@H](CO)O2)c(=O)n1 | < 4.00 | 7.05 | 4.06 | < 4.00 | pEC50 [6]: 5.62; pEC50 [7]: 7.05
15 | Nc1ncnc2c1ncn2[C@@H]1O[C@H](CO)[C@@H](O)[C@H]1O [ADENOSINE] |  |  |  |  | half-life [9]: 0.5 min
16 | Cc1cn([C@H]2C[C@H](N=[N+]=[N-])[C@@H](CO)O2)c(=O)[nH]c1=O [ZIDOVUDINE] |  |  |  |  | pEC50 [6]: 8.57; pEC50 [7]: 8.39
